Our source for the Activity, ED50 and IC50 values is ChEMBL document CHEMBL1149633, “Protection from endotoxic shock by EVK-203, a novel alkylpolyamine sequestrant of lipopolysaccharide” (Bioorg Med Chem, 2007).

The target of data set [1] is T1, MAP kinase p38 (Homo sapiens) (UniProt O15264+Q15759+Q16539+P53778). Kind of data set: Inhibition of p38MAPK phosphorylation in LPS-induced human whole blood neutrophils. The format is tissue-based.
Data set [2] deals with T1, MAP kinase p38 (Homo sapiens). Description: Inhibition of p38MAPK phosphorylation in TNF-alpha-induced human whole blood neutrophils. The format is protein assay.
For data set [3], the species on record is Mus musculus. Description: Prevention of LPS-induced lethality in D-galactosamine-primed CF1 mouse model of lethal endotoxic shock. The format is functional, organism-based.
A short description of data set [4]: Binding affinity to LPS by BODIPY-TR-cadaverine displacement assay. An outline of the steps: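 Fluorescence displacement of BODIPY-TR-cadaverine (5 μM) bound to E. coli O111:B4 smooth LPS (50 μg/ml), both in the mixture added to the wells. Compound serially diluted two-fold in 50 mM Tris pH 7.4 […], quadruplicates. Ex 580/em 620 nm at 25 °C. ED50 is the dose that displaces 50% of bound probe, taken from a four-parameter logistic fit.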

In data set [5] the target is T1, MAP kinase p38 (Homo sapiens). Description: Inhibition of TNFalpha induced p38MAPK phosphorylation in human whole blood neutrophils. The format is tissue-based.
Data set [6] concerns Blood. Kind of data set: Inhibition of LPS-induced IL6 production in human whole blood. The format is functional, tissue-based. The procedure, abridged: (§1)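 EDTA-anticoagulated fresh whole blood from healthy human volunteers, mixed with an equal volume of 20 ng/ml E. coli O111:B4 LPS. Graded compound, diluted in saline, added at the same time. Incubated 4 h. TNF-α, IL-6 and IL-8 were quantified by multiplexed flow-cytometric bead array against recombinant standard curves.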

For data set [7], the system named is Blood. Kind of data set: Inhibition of LPS-induced IL8 production in human whole blood. The format is functional, tissue-based. The procedure, abridged: as §1
Data set [8] has as its system Blood. Kind of data set: Inhibition of LPS-induced TNFalpha production in human whole blood. Format: functional, tissue-based. An outline of the steps: as §1
The subject of the next data set is J774.A1. Description: Inhibition of nitric oxide production in LPS-stimulated mouse J774A.1 cells. The format is functional, cell-based. An outline of the steps:
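J774A.1 cells in RPMI-1640 with 10% FBS and 200 μg/ml L-arginine, 37 °C, 5% CO2. Plated at ~10^5 cells/ml, grown to confluency, then given 10 ng/ml E. coli O111:B4 LPS together with serially diluted compound for 16 h. Nitrite measured with Griess reagent (15 min, RT, dark) at 535 nm against a sodium nitrite standard curve.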

A further data set deals with HEK293. Description: Inhibition of LPS-induced NF-kappaB induction in HEK293 cells co-transfected with TLR4, CD14 and MD2. Format: functional, cell-based. The note with it: Homo sapiens. An outline of the steps: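 HEK293 cells stably expressing TLR4, CD14, MD2 and an NF-κB/AP-1-driven secreted alkaline phosphatase reporter. Plated at ~10^5 cells/ml and grown to confluency. Stimulated with 10 ng/ml E. coli O111:B4 LPS plus serially diluted compound, then incubated overnight. seAP in the supernatant was read by chromogen at 620 nm.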

The subject of data set [9] is Mus musculus. Kind of data set: Inhibition of LPS-induced plasma IL6 level in sc dosed mouse pretreated 1 hr before LPS challenge by CBA assay. The format is functional, organism-based. An outline of the steps:
(§2)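 Female outbred CF-1 mice (9–11 weeks, 22–28 g), 5 per group. Graded compound or vehicle given s.c. at −1 h, then 200 ng LPS in saline i.p. at 0 h. Terminal cardiac-puncture blood taken under halothane at 1, 2 and 3 h. Plasma cytokines measured by mouse inflammation bead array.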

The test system of data set [10] is Mus musculus. Kind of data set: Prevention of LPS-induced lethality in D-galactosamine-primed CF1 mouse model of lethal endotoxic shock at 8 mg/kg, sc administered concurrently to LPS administration. Format: functional, organism-based. The arrangement: dose 8 mg/kg. An outline of the steps: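 D-galactosamine-sensitized female CF-1 mice received 8 mg/kg s.c. at different times before or after i.p. LPS (200 ng/animal, 2× LD100, given at 0 h), including concurrent dosing. Survival recorded.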

Data set [11] relates to Mus musculus. Kind of data set: Inhibition of LPS-induced plasma TNFalpha level in sc dosed mouse pretreated 1 hr before LPS challenge by CBA assay. Format: functional, organism-based. An outline of the steps: as §2
Data set [12] relates to Mus musculus. Kind of data set: Toxicity in mouse at 40 mg/kg, sc after 5 days. Format: organism-based. The arrangement: dose 40 mg/kg, route subcutaneous. The note with it: in vivo, 120 h. An outline of the steps: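 Female CF-1 mice were given 40 mg/kg s.c. in the lower flank daily for 5 days (200 mg/kg total), in 0.2 ml isotonic saline with human serum albumin at 66 mg/ml. They were monitored for external signs, and nephro- and hepatotoxicity were assessed by clinical chemistry on Day 6.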

Data set [13] relates to Mus musculus. Description: Inhibition of LPS-induced plasma MCP1 level in sc dosed mouse pretreated 1 hr before LPS challenge by CBA assay. Format: functional, organism-based. The procedure, abridged: as §2
The species named for data set [14] is Mus musculus. Description: Prevention of TNFalpha induced lethality in CF1 mouse. The format is functional, organism-based. The procedure, abridged:
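Mice were challenged with 100 ng/animal of recombinant murine TNF-α, and lethality was assessed.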

pIC50: −log10 of the molar value. The source made the active and inactive calls. No cut-off for these calls is given here.

T1 sequence (P53778 whole entry, looked up, chain 1 of 4): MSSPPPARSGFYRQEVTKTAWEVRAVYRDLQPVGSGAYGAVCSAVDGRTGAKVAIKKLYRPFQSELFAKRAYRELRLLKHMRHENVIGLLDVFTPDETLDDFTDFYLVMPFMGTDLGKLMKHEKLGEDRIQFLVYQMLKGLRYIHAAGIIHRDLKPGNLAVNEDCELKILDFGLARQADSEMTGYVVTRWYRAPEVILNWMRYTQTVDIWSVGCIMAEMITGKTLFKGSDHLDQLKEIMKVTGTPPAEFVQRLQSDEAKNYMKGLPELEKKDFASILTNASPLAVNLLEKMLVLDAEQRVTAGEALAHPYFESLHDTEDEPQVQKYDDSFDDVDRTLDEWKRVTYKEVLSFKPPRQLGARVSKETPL
T1 sequence (Q16539 whole entry, looked up, chain 2 of 4): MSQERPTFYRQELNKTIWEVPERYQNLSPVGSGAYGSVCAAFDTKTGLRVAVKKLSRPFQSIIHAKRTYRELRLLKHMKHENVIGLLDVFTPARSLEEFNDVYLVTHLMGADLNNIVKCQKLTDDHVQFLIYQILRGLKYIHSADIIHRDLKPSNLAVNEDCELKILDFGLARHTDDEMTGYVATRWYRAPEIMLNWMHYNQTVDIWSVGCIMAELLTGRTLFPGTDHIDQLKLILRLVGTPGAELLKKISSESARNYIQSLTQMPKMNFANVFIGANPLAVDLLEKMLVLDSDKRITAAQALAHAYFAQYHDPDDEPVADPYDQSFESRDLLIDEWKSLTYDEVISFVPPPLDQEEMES
T1 sequence (Q15759 whole entry, looked up, chain 3 of 4): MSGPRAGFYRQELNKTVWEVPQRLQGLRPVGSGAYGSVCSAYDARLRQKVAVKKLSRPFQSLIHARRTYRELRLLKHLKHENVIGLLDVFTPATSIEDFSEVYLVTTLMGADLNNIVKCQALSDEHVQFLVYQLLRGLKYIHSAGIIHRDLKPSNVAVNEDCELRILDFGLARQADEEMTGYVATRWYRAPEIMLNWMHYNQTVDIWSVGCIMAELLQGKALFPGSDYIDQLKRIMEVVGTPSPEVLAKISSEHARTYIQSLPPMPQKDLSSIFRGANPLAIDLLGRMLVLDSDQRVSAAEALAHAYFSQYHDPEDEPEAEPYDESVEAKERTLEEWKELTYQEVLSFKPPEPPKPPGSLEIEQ
T1 sequence (O15264 whole entry, looked up, chain 4 of 4): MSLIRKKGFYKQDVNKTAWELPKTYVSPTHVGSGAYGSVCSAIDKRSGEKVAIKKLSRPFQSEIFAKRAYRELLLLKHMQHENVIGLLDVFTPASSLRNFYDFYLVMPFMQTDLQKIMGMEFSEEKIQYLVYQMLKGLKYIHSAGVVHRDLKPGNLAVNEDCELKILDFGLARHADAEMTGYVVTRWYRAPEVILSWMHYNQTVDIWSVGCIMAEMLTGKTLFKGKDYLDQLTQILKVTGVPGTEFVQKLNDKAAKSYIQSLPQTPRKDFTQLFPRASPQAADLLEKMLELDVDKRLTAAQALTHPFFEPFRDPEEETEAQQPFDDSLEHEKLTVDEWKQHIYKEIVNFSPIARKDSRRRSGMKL

Turning to POLYMYXIN B [listing 1 of 2 here], the Activity entry in data set [1] was “Dose-dependent effect”. For the same compound, the outcome in data set [2] and in data set [5] was inactive. In addition, in the data set listed under Mus musculus [3], the result was Active. Also, the ED50 in data set [4] was 1.22 µM.

The pIC50 is −log10 of the IC50, conventionally taken in molar units. Take POLYMYXIN B [listing 2 of 2 here]: the pIC50 in the data set with Blood [6] is 4.96; in the data set with Blood [7], 4.79; in the data set with Blood [8], 4.85; in the data set on J774.A1 (j774.a1) it was 5.75.

With `CCCCCCCCCCCCCCCC(CCCCCCCCCCCCCCC)NCCCNCCCNCCCCNCCCNCCCNC(CCCCCCCCCCCCCCC)CCCCCCCCCCCCCCC`, the pIC50 in the data set on HEK293 was 4.68.

For the compound `CCCCCCCCCCCCCCC/C=C(/CCCCCCCCCCCCCC)CNCCCNCCCNCCCCNCCCN`, the Activity entry in data set [1] is “Dose-dependent effect”; in the data set on Mus musculus [9], “Dose-dependent effect”; with Mus musculus [11] it was “Dose-dependent effect”; with Mus musculus [12], “Non-toxic”; in the data set with Mus musculus [13], “Dose-dependent effect”. The pIC50 in the data set on Blood [6] (Homo sapiens, Blood) is 5.40; in the data set with Blood [7] (Homo sapiens, Blood) it was 5.51; with Blood [8] (Homo sapiens, Blood), 5.41; with J774.A1 (Mus musculus, J774.A1), 5.65; in the data set with HEK293, 5.54. In addition, the outcome (in data set [2]; in data set [5]; in the data set filed under Mus musculus [14]) was inactive. In addition, the outcome in the data set listed under Mus musculus [3] and in the data set on Mus musculus [10] was Active. This compound gave an ED50 in data set [4] of 3.14 µM.

In the case of `CCCCCCCCCCCCCCCCN(CCCCCCCCCCCCCCCC)CCCNCCCNCCCCNCCCN`, in the data set on HEK293, the pIC50 was 5.57.

In the data set with HEK293, `CCCCCCCCCCCCCCCC(CCCCCCCCCCCCCCC)NCCCNCCCNCCCCNCCCN` showed a pIC50 of 5.57.

In the data set on HEK293, `CCCCCCCCCCCCCCCCC(CCCCCCCCCCCCCC)CNCCCNCCCNCCCCNCCCN` (stereo not given) had a pIC50 of 5.59.

`CCCCCCCCCCCCCCC/C=C(/CCCCCCCCCCCCCC)CNCCCNCCCNCCCCNCCCNCCCNC/C(=C\CCCCCCCCCCCCCCC)CCCCCCCCCCCCCC` showed a pIC50 in the data set with HEK293 of 4.66.
